Shown are actives, neighbours in structure and some others; about 2.8% of the full set was active somewhere.
Yeast lifespan up: extends the lifespan of yeast; S. cerevisiae growth with nicotinamide, OD615; deaD strain in restrictive glucose medium; inhibition of the nicotinamide effect, % at 10 µM; 130,000 tested, 0.68% active;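 active means inhibition above a set limit, placed 3 SD over the median of all compounds, cut at about 26% in these data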;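 further: 0% = nicotinamide-treated wells and 100% = cells grown without nicotinamide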
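assay system = DeaD-strain S. cerevisiae | buffer or medium = restrictive glucose medium | reagent = 1.5 mM nicotinamide | compound = 10 µM single point, 0.25% DMSO | incubation = 48 h compound exposure at 30 °C, humidified | signal = OD615 measurement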
TNAP inh hiacc: inhibitors of human TNAP at high phosphate acceptor concentration; purified TNAP, CDP-star luminescence, 1 M DEA; AID 1135; inhibition, % at 20 µM; 200,000 tested, 0.03% active; P05186;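 active means over 50% inhibition of tissue-nonspecific alkaline phosphatase at 20 µM in the single-dose screen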;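 further: plate controls were DMSO wells for no effect and EDTA-quenched wells as full inhibition for full effect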
Target sequence (P05186 whole entry, looked up): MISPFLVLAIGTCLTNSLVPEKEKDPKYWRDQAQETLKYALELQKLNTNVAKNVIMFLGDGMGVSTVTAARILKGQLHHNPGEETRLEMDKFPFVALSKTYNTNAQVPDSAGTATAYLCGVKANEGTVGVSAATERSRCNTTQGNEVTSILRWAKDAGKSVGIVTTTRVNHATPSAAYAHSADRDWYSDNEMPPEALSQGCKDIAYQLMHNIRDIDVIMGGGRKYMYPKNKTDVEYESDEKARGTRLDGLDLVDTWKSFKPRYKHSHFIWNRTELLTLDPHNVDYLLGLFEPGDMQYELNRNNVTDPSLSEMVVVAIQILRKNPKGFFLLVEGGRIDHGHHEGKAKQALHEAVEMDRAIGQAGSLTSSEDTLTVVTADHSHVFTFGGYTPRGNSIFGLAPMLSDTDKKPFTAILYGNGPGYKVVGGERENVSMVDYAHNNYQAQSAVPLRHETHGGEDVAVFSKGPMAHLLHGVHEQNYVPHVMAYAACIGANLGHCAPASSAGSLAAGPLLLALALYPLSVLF
TNAP act hiacc: activators of human TNAP at high phosphate acceptor concentration; P05186; purified TNAP, CDP-star luminescence, 1 M DEA, 30 min; hits give high values; 0 = EDTA background, 1 = DMSO-only activity; activation factor at 20 µM; 200,000 tested, under 10 active;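 active means activation factor at least 2 at 20 µM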
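Assay system: human TNAP; Input: enzyme diluted 1/800 final; Reagent: CDP-star luminogenic substrate at 100 µM final; Timing: 30 min, room temperature; Signal: luminescence; Evaluation: TNAP activation factor scaled between EDTA and DMSO control wells.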
TNAP inh noacc: TNAP (human) inhibition, acceptor-free conditions; AID 1012; inhibition, % at 20 µM; P05186; 200,000 tested, 0.26% active; purified TNAP, CDP-star luminescence, 30 min;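 active means tissue-nonspecific alkaline phosphatase inhibition above about 50% at 20 µM in the single-dose screen, limit read from the data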;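 further: 0% = DMSO negative control and 100% = EDTA positive control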
BB579 growth dn: yeast BB579 growth reduction in restrictive medium; S. cerevisiae BB579 growth, OD615, 48 h; inhibition, % at 10 µM; 140,000 tested, 0.51% active;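 active means inhibition above a set limit, 3 SD over the mean compound inhibition, cut at about 44% in these data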
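Test system: DeaD yeast strain BB579 / Buffer or medium: restrictive glucose-based CSMM-D medium / Doses: single 10 µM dose / Schedule: 4 h cell preincubation, 48 h compound exposure, 30 °C humidified / Technique: culture absorbance at 615 nm / Controls: amphotericin B positive control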
RAM inhibit: blocks the yeast RAM network; AID 868; S. cerevisiae dse1pr::URA3 reporter, 5-FOA growth OD615, 2 d; analog-sensitive cbk1-as2 kinase mutant strain; 190,000 tested, 1.8% active; inhibition, % at 50 µM;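 active means inhibition above a set limit, 3 SD over mean compound inhibition, cut at about 8.4% in these data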;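 further: 0% = DMSO-only wells with no growth and 100% = 10 µM 1-NA-PP1 full growth; inhibition rescues growth on 5-FOA so higher OD means more RAM inhibition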
RAM 5-FOA: restores 5-FOA growth of efflux-deficient yeast; shares compounds with RAM inhibit; S. cerevisiae efflux-deficient reporter strain, 5-FOA growth OD615, 2 days; max inhibition, %; 1,200 tested, under 10 active; AID 1305; call rule not given here;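 further: plate controls were vehicle for no effect and reference inhibitor for full effect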
The depositor's hits bear a star.

What do the screens show for `CCOc1ccccc1NC(=O)c1ccccc1-c1nc(-c2ccccc2)no1`?
Yeast lifespan up: -5.9; TNAP inh hiacc: -4.5; TNAP act hiacc: 1; TNAP inh noacc: -3.5; BB579 growth dn: -55.6; RAM inhibit: 12.1*; RAM 5-FOA: 5.7

Results for Cc1cc(C)c(C)c(S(=O)(=O)Nc2ccc(OCC(=O)O)cc2)c1C ?
Yeast lifespan up: -12.3; TNAP inh hiacc: -9.0; TNAP act hiacc: 1.1; TNAP inh noacc: 19.0; BB579 growth dn: 1.3; RAM inhibit: 0.8

How did Cc1cccc(OCc2nnc(SCC(=O)c3ccccc3)o2)c1 do in these assays?
Yeast lifespan up: -7.9; TNAP inh hiacc: -5.0; TNAP act hiacc: 1.1; TNAP inh noacc: -12.9; BB579 growth dn: -40.7; RAM inhibit: 12.1*; RAM 5-FOA: 1.8

How did COc1ccc(OC)c(-c2cc(C3CCN(c4ncccc4[N+](=O)[O-])CC3)[nH]n2)c1 do in these assays?
Yeast lifespan up: -5.7; TNAP inh hiacc: 1.8; TNAP act hiacc: 1; TNAP inh noacc: -5.2; BB579 growth dn: 6.9; RAM inhibit: 1.4

How did CCCCOc1ccccc1NC(=O)c1scc2c1OCCO2 do in these assays?
TNAP inh hiacc: -1.8; TNAP act hiacc: 1; TNAP inh noacc: -4.3; RAM inhibit: 12.6*; RAM 5-FOA: 4.8

What do the screens show for `Cc1ccc(/C=C2/Sc3ccccc3N(CC(=O)NCCCOC(C)C)C2=O)cc1`?
Yeast lifespan up: 2.7; TNAP inh hiacc: 0.5; TNAP act hiacc: 1; TNAP inh noacc: -13.9; BB579 growth dn: -39.6; RAM inhibit: 12.8*; RAM 5-FOA: 3.8

How did O=C(C1CC1)N1CCc2cc(S(=O)(=O)NCCC3=CCCCC3)ccc21 do in these assays?
Yeast lifespan up: -3.7; TNAP inh hiacc: -3.0; TNAP act hiacc: 1; TNAP inh noacc: -7.7; BB579 growth dn: -46.5; RAM inhibit: 11.4*; RAM 5-FOA: 1.5

How did CC(C)[C@H](NC(=O)c1ccco1)C(=O)OCC(=O)Nc1ccccc1OC(F)F do in these assays?
TNAP inh hiacc: 0.8; TNAP act hiacc: 1; TNAP inh noacc: -6.2; RAM inhibit: 0.4

What do the screens show for `CC(C)NOC(=O)c1ccc(Cl)cc1`?
TNAP inh hiacc: -3.8; TNAP act hiacc: 1; TNAP inh noacc: -6.3; RAM inhibit: -0.7

Results for COCCNC(=O)CSc1nc(-c2ccccc2)cs1 ?
Yeast lifespan up: -8.7; TNAP inh hiacc: -6.7; TNAP act hiacc: 1.1; TNAP inh noacc: -4.4; BB579 growth dn: -2.9; RAM inhibit: -0.1

Results for Cc1ccc(C(=O)CSc2nnc(COc3cc(C)cc(C)c3)o2)cc1 ?
Yeast lifespan up: 5.1; TNAP inh hiacc: 0.8; TNAP act hiacc: 1; TNAP inh noacc: -4.7; BB579 growth dn: -20.9; RAM inhibit: 12.3*; RAM 5-FOA: 1.4

How did CCNc1nc(=S)nc(NCc2ccccc2)[nH]1 do in these assays?
TNAP inh hiacc: -1.5; TNAP act hiacc: 1; TNAP inh noacc: -12.8; RAM inhibit: 1.7

How did CCCCCCN(C(=O)CCCCCN1C(=O)NC(c2ccc(-c3ccccc3)cc2)C(C(=O)OCc2ccccc2)=C1C)C(C(=O)NCCCC)c1ccc(OCC(=O)OC)cc1 (stereo unspecified) do in these assays?
Yeast lifespan up: 4.0; TNAP inh hiacc: -4.2; TNAP act hiacc: 1; TNAP inh noacc: -10.2; BB579 growth dn: -19.1; RAM inhibit: 13.1*; RAM 5-FOA: 6.1

How did Cc1ccc2c(c1)N(CC(=O)NCc1cccs1)C(=O)CO2 do in these assays?
Yeast lifespan up: -3.6; TNAP inh hiacc: -4.6; TNAP act hiacc: 1; TNAP inh noacc: -12.0; BB579 growth dn: -41.4; RAM inhibit: 2.9

Results for CC(=O)NC(c1ccc(C)cc1)c1cc([N+](=O)[O-])c2cccnc2c1O (stereo unspecified) ?
TNAP inh hiacc: 13.1; TNAP act hiacc: 0.9; TNAP inh noacc: 14.5; RAM inhibit: 2.0

How did COc1cc(-c2cc(C(=O)Nc3ccc(S(=O)(=O)NCc4ccco4)cc3)c3ccccc3n2)cc(OC)c1OC do in these assays?
Yeast lifespan up: 6.3; TNAP inh hiacc: -4.4; TNAP act hiacc: 1; TNAP inh noacc: -4.0; BB579 growth dn: -10.1; RAM inhibit: 12.9*; RAM 5-FOA: 4.5

Results for CCn1c(C(=O)Nc2ccsc2C(=O)OC)cc2sc(Cl)cc21 ?
Yeast lifespan up: -8.5; TNAP inh hiacc: -7.3; TNAP act hiacc: 1.1; TNAP inh noacc: -12.1; BB579 growth dn: 23.7; RAM inhibit: 3.6

How did O=C(NC1CC1)c1ccc(C2SCC(=O)N2Cc2ccccc2)cc1 (stereo unspecified) do in these assays?
TNAP inh hiacc: 1.8; TNAP act hiacc: 1; TNAP inh noacc: -7.1; RAM inhibit: 2.4

Results for O=[N+]([O-])c1ccc(C2CCCC/C2=N/OCc2ccc(F)cc2)c([N+](=O)[O-])c1 (stereo unspecified) ?
Yeast lifespan up: -2.7; TNAP inh hiacc: -2.9; TNAP act hiacc: 1; TNAP inh noacc: 2.5; BB579 growth dn: -43.2; RAM inhibit: 12.8*; RAM 5-FOA: 1.5

Results for COc1cccc(/C=C/C(=O)OCC(=O)Nc2ccccc2Sc2ccccc2)c1 ?
Yeast lifespan up: 0.6; TNAP inh hiacc: -5.1; TNAP act hiacc: 1.1; TNAP inh noacc: -7.5; BB579 growth dn: -17.4; RAM inhibit: 24.1*; RAM 5-FOA: 5.6

Results for COc1ccccc1/C=C/C=N/NC(=O)c1ccc2nc[nH]c2c1 ?
TNAP inh hiacc: -2.3; TNAP act hiacc: 1; TNAP inh noacc: -69.0; RAM inhibit: 1.1

Results for CN(C=O)CP(=O)(O)CN1CCCCC1 ?
Yeast lifespan up: 11.7; TNAP inh hiacc: -3.0; TNAP act hiacc: 1; TNAP inh noacc: -5.4; BB579 growth dn: -16.9; RAM inhibit: 1.5

How did OC(CSc1ccc(F)cc1)CN1CCN(c2ccccc2)CC1 (stereo unspecified) do in these assays?
TNAP inh hiacc: -7.4; TNAP act hiacc: 1.1; TNAP inh noacc: 3.0; RAM inhibit: 1.1

Results for Cc1cnn(-c2nc(-c3ccccc3)cc(-c3ccccc3)n2)c1 ?
TNAP inh hiacc: -7.6; TNAP act hiacc: 1.1; TNAP inh noacc: -5.3; RAM inhibit: 14.1*; RAM 5-FOA: 1.0

Screening data deposited in PubChem BioAssay by several laboratories.
